Reference: ChEMBL document CHEMBL4304789, “Design, Synthesis, and Biological Evaluation of 2,4-Imidazolinedione Derivatives as HDAC6 Isoform-Selective Inhibitors” (ACS Med Chem Lett, 2019)
The source made the active and inactive calls. The calls are words filed in the database; no cut-off is given here.

Columns and labels:
HL-60 = experiment: Induction of apoptosis in human in human HL60 cells assessed as increase in caspase 3 activation at 0.25 to 0.75 uM using […] as substrate preincubated for 24 to 48 hrs followed by substrate addition and measured after 1.5 hrs by fluorescence based assay; assay type: functional, cell-based
Outline: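 HL-60 cells exposed to 0.25, 0.45 and 0.75 μM for 24 and 48 h, with untreated cells as control; activated caspase 3 measured. Mean ± SD of at least three independent experiments; significance versus untreated control set at p < 0.05.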

Homo sapiens [1] = organism: Homo sapiens; experiment: Selectivity ratio of IC50 for HDAC1 (unknown origin) to IC50 for HDAC6 (unknown origin)
Outline: (§1)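 Each isoform's IC50 comes from a dose–effect curve in an HDAC isoform inhibition panel, with replicates n ≥ 2. The ratio is that isoform's IC50 divided by the HDAC6 IC50.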

Homo sapiens [2] = organism: Homo sapiens; experiment: Selectivity ratio of IC50 for HDAC2 (unknown origin) to IC50 for HDAC6 (unknown origin); outline: as §1
Homo sapiens [3] = organism: Homo sapiens; experiment: Selectivity ratio of IC50 for HDAC3 (unknown origin) to IC50 for HDAC6 (unknown origin); outline: as §1
Homo sapiens [4] = organism: Homo sapiens; experiment: Selectivity ratio of IC50 for HDAC4 (unknown origin) to IC50 for HDAC6 (unknown origin); outline: as §1
Homo sapiens [5] = organism: Homo sapiens; experiment: Selectivity ratio of IC50 for HDAC8 (unknown origin) to IC50 for HDAC6 (unknown origin); outline: as §1
Homo sapiens [6] = organism: Homo sapiens; experiment: Selectivity ratio of IC50 for HDAC9 (unknown origin) to IC50 for HDAC6 (unknown origin); outline: as §1

Ratio IC50 (Homo sapiens [1]): 218
Ratio IC50 (Homo sapiens [2]): 63
Ratio IC50 (Homo sapiens [3]): 53
Ratio IC50 (Homo sapiens [4]): > 20000
Ratio IC50 (Homo sapiens [5]): > 20000
Ratio IC50 (Homo sapiens [6]): > 20000
SMILES: Cc1ccc(CN2C(=O)N(c3ccc(Cl)cc3)C(=O)C2CCC(=O)Nc2ccc(C(=O)NO)cc2)cc1 (configuration not stated)
Activity (HL-60): Active
